Reference: ChEMBL document CHEMBL3992522, “Antileishmanial Activity of Pyrazolopyridine Derivatives and Their Potential as an Adjunct Therapy with Miltefosine” (J Med Chem, 2017)
Activity calls are given as the source filed them. The rule behind the calls is not given here.

Experiments:
Leishmania donovani [1] = assay: Antileishmanial activity against Leishmania donovani MHOM/IN/80/DD8 promastigote forms harboring luciferase gene at 50 uM after 72 hrs by Steady-Glo reagent based luminescence assay relative to control; format: functional; details: MHOM/IN/80/DD8, 72 h, read-out: GI
Outline: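 Exponential-phase Dd8-Luc promastigotes at 1×10^6/mL in M199 with 10% FBS, 24 °C, given 50 and 25 µM for 72 h. Vehicle 0.1% DMSO. Steady-Glo added 1:1, luminescence (RLU) read. IC50 from four-parameter Hill regression, derived only where inhibition exceeded 90%. Means of at least three independent experiments.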

Leishmania donovani [2] = assay: Antileishmanial activity against Leishmania donovani MHOM/IN/80/DD8 amastigote forms harboring luciferase gene infected in mouse J774 cells at 50 uM after 72 hrs by Steady-Glo reagent based luminescence assay relative to control; format: functional; details: MHOM/IN/80/DD8, J774, 72 h, read-out: GI
Outline: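 Stationary-phase luciferase-expressing Dd8 promastigotes infected into J774 macrophages (4×10^4/mL seeded, 24 h, 37 °C, 5% CO2) at 1:8 macrophage:parasite for 24 h. Non-internalised parasites washed off. Compounds added at 50 and 25 µM in RPMI/10% FBS for 72 h. Lysis with Steady-Glo luciferin reagent plus PBS, luminescence read. Inhibition relative to untreated infected controls.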

[3] = Cytotoxicity against mouse J774 cells assessed as reduction in cell viability after 72 hrs by MTT assay; format: cell-based
Outline: (§1)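 Vero and J774 cells seeded at 1×10^5 per well for 24 h, then exposed 72 h to seven two-fold dilutions from 500 to 7.81 μM. MTT solution (5 mg/mL stock) added for 2 h at 37 °C, formazan dissolved in DMSO and read at 540 nm. CC50 derived by the Huber and Koella method.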

[4] = Cytotoxicity against African green monkey Vero cells assessed as reduction in cell viability after 72 hrs by MTT assay; format: cell-based; details: chlorocebus sabaeus; outline: as §1
[5] = Selectivity index, ratio of CC50 for mouse J774 cells to IC50 for Leishmania donovani MHOM/IN/80/DD8 amastigote forms infected in mouse J774 cells; format: toxicity, cell-based; details: read-out: Ratio CC50/IC50
Outline: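 CC50: Vero or J774 cells (1×10^5/well) exposed 72 h to seven two-fold dilutions, 500–7.81 μM; MTT 2 h at 37 °C, formazan in DMSO read at 540 nm. IC50: luciferase-expressing Dd8 amastigotes in J774 macrophages (1:8), 72 h, luminescence, four-parameter Hill fit. SI = CC50/IC50, IC50 mean of three experiments.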

[6] = Cytotoxicity against mouse J774 cells assessed as cell viability […] after 72 hrs by MTT assay relative to control; format: cell-based; details: read-out: Activity; outline: as §1
Leishmania donovani [7] = assay: Antileishmanial activity against Leishmania donovani MHOM/IN/80/DD8 promastigote forms harboring luciferase gene at 7.19 uM up to 72 hrs by MTT assay relative to control; format: functional; details: MHOM/IN/80/DD8, 72 h
[8] = Half life in mouse liver S9 fractions at 1 mM in presence of NADPH by HPLC method; format: ADME, tissue-based
[9] = Metabolic stability in mouse liver S9 fractions assessed as rate constant for metabolism at 1 mM after 60 mins in presence of NADPH by HPLC method; format: ADME, tissue-based
Leishmania donovani [10] = assay: Antileishmanial activity against Leishmania donovani amastigote forms infected in Balb/c mouse assessed as inhibition of parasitic burden in liver at 50 mg/kg, ip administered for 5 consecutive days measured on day 7 post last treatment by Giemsa staining based assay relative to control; format: functional; details: 168 h
Leishmania donovani [11] = assay: Antileishmanial activity against Leishmania donovani amastigote forms infected in Balb/c mouse assessed as inhibition of parasitic burden in spleen at 50 mg/kg, ip administered for 5 consecutive days measured 1 week post last treatment by Giemsa staining based assay relative to control; format: functional; details: 168 h
Leishmania donovani [12] = assay: Antileishmanial activity against Leishmania donovani amastigote forms infected in Balb/c mouse assessed as inhibition of parasitic burden in spleen at 50 mg/kg, ip administered for 5 consecutive days measured up to 7 weeks post treatment by Giemsa staining based assay; format: functional, organism-based
Leishmania donovani [13] = assay: Antileishmanial activity against Leishmania donovani amastigote forms infected in Balb/c mouse assessed as reduction in liver weight at 12.5 to 200 mg/kg, ip administered for 5 consecutive days co-treated with 5 to 25 mg/kg, po miltefosine; format: functional, organism-based
Mus musculus [14] = assay: Restoration of T cell proliferation in Balb/c mouse splenocytes infected with Leishmania donovani amastigote forms at 25 mg/kg, ip co-treated with 5 mg/kg, po miltefosine administered for 5 consecutive days measured on day 4 post last treatment followed by soluble Leishmania donovani promastigote antigen-stimulation for 72 hrs by MTT assay relative to control; format: functional
Outline: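 Splenocytes from treated infected BALB/c mice (day 4 or 7 post-treatment) isolated by Ficoll gradient, plated at 10^5/well in triplicate in phenol red-free RPMI 1640, stimulated with 5 μg/mL SLA for 72 h at 37 °C, 5% CO2. Proliferation read by MTT (0.5 mg/mL), formazan dissolved in DMSO, OD 540 nm.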

Mus musculus [15] = assay: Increase in IFN-gamma level in Balb/c mouse splenocytes infected with Leishmania donovani amastigote forms at 25 mg/kg, ip co-treated with 5 mg/kg, po miltefosine administered for 5 consecutive days measured on day 4 post last treatment by sandwich ELISA relative to control; format: functional
Outline: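 Splenocytes (2×10^6) from treated infected BALB/c mice taken on day 4 or 7 post-treatment. Cultured in phenol-red-free RPMI 1640 with 5 μg/mL soluble L. donovani antigen for 72 h at 37 °C, 5% CO2. Supernatant cytokines measured by sandwich ELISA against a standard curve. Mean ± SD, n = 5 mice per group, three independent experiments.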

Leishmania donovani [16] = assay: Induction of apoptosis in Leishmania donovani MHOM/IN/80/DD8 promastigote forms assessed as early apoptotic cells at IC50 after 48 hrs by Annexin V-FITC/propidium iodide staining based flow cytometry (reference value: 7.41%); format: functional
Mus musculus [17] = assay: Increase in iNOS-mediated NO generation in Balb/c mouse splenocytes infected with Leishmania donovani amastigote forms at 25 mg/kg, ip for 5 consecutive days measured on day 4 and 7 post last treatment followed by soluble Leishmania donovani promastigote antigen-stimulation for 72 hrs by Griess assay relative to control; format: functional
Outline: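 Splenocytes from treated infected BALB/c mice (5-day regimen, i.p. test compound, oral miltefosine; n = 5) isolated day 4 and day 7 post-treatment. Cultured in phenol red-free RPMI 1640 with 5 μg/mL SLA for 72 h at 37 °C, 5% CO2. Supernatant nitrite measured by Griess assay at 540 nm against a sodium nitrite standard curve.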

Leishmania donovani [18] = assay: Induction of apoptosis in Leishmania donovani MHOM/IN/80/DD8 promastigote forms assessed as DNA fragmentation at 50 uM after 48 hrs by propidium iodide staining based TUNEL assay; format: functional
Outline: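 DNA fragmentation detected by TUNEL under fluorescence and phase-contrast microscopy, with counts of TUNEL-positive cells; three independent experiments.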

Leishmania donovani [19] = assay: Induction of mitochondrial membrane potential loss in Leishmania donovani MHOM/IN/80/DD8 promastigote forms at 50 uM after 6 hrs by JC-1 staining based flow cytometry (reference value: 5.02%); format: functional
[20] = Half life in Swiss mouse at 50 mg/kg, po by LC-MS/MS analysis; format: ADME, organism-based; details: in vivo
[21] = Apparent clearance in Swiss mouse at 50 mg/kg, po by LC-MS/MS analysis; format: ADME, organism-based; details: in vivo

## COc1ccc(C2C3=C(CCC3=O)Nc3c2c(-c2c[nH]c4ccccc24)nn3-c2ccc(Cl)c(Cl)c2)cc1OC (stereo unspecified)
Leishmania donovani [1]
  inhibition of growth at 50 µM: 93.3%
Leishmania donovani [2]
  inhibition of growth at 50 µM: 97.3%
[3]
  CC50 at 72 h: 409 µM
[4]
  CC50 at 72 h: 438 µM
[5]
  selectivity ratio: 101
[6]
  viability at 72 h: > 95%
Leishmania donovani [7]
  inhibition at 7.19 µM: > 95%
[8]
  half-life at 1000 µM: 0.841 h
[9]
  k el at 1 h, 1000 µM: 0.000217 s⁻¹
Leishmania donovani [10]
  inhibition in vivo at 50 mg/kg: > 93%
Leishmania donovani [11]
  inhibition in vivo at 50 mg/kg: > 93%
Leishmania donovani [12]
  inhibition: Active
Leishmania donovani [13]
  Activity: Active
Mus musculus [14]
  fold change (FC): 9.9
Mus musculus [15]
  fold change (FC): 9.1
Leishmania donovani [16]
  Activity: 17.2%
Mus musculus [17]
  fold change (FC): 4.1
Leishmania donovani [18]
  Activity: Active
Leishmania donovani [19]
  Activity: 15.2%
[20]
  half-life: 4.81 h
[21]
  CL/F: 47.3 mL/min/kg
